Rows were chosen to be rich in hits. Some 9.2% of all compounds tested hit in one or more screens of this group.
HCT116 bCat-KO: beta-catenin-lacking colon tumor cell growth suppression | AID 818 | viability, % at 10 µM | HCT116 beta-catenin knockout viability, CellTiter-Glo, 60 h; active compounds read low | 140,000 tested, 1.5% active;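 active means viability at or under a set limit, the compound median less 4 SD, cut at about 6% in these data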;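 further: 0% = Hyamine 1622 control at 20 µM and 100% = untreated cell control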
Dynein transport: dynein cargo transport inhibition; 3617.4 mouse cells, GR-EGFP nuclear translocation imaging; test concentration mostly 20 µM; stimulated with dexamethasone, 1 µM; active compounds read low; z-score, hits read low; 220,000 tested, 0.47% active;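 active means plate z-score of nuclear minus cytoplasmic receptor signal below a set negative limit, without overly bright fluorescence or cell loss, cut at about -3.5 in these data, passing the limit was not always enough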;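 further: z-score of nuclear minus cytoplasmic ring GR-EGFP intensity difference per well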
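Buffer or medium: tet-free, stripped-serum medium; reagent: dexamethasone at 1.0 µM final, 30 min; incubation: 48 h induction, 1 h compound, 30 min dex at 37 °C; measured by: formaldehyde fixation, Hoechst nuclear stain, 10x automated fluorescence imaging; read-out: nuclear-to-cytoplasmic GR-EGFP distribution per well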
Autophagy mod: autophagy modulation, high-content screen; MEF GFP-LC3 puncta imaging; test concentration mostly 10 µM; calls only at 10 µM (by protocol); 190,000 tested, 0.98% active; AID 463193;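 active means percentage of spot-positive cells more than 3 SD above its plate mean, without a fluorescence outlier flag or 80% toxicity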;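 further: spot-positive cell cutoff set from DMSO-treated cells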
PTEN del growth: suppresses growth of cells with PTEN deletion; HCT116 PTEN-null viability, CellTiter-Glo, 60 h; active compounds read low; viability, % at 10 µM; 140,000 tested, 1.2% active; AID 827;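 active means viability at or below a set limit, 4 SD under the median of all tested compounds, cut at about 3.7% in these data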;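 further: PTEN knockout HCT116 line with beta catenin targeted HCT116 as companion control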
L major viab: inhibitors of Leishmania major promastigote growth; Leishmania major promastigotes, resazurin fluorescence viability; 200,000 tested, 9% active; inhibition, % at 10 µM; in the data active means inhibition above about 50%;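 further: promastigotes grown with compound for 44 hours at 28 °C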
* = called active by the depositor; i = inactive; x = not tested or not shown; + = active, no number.

SMILES	HCT116 bCat-KO	Dynein transport	Autophagy mod	PTEN del growth	L major viab
CN(C(=O)c1ccc(S(=O)(=O)c2cccc(Cl)c2)c([N+](=O)[O-])c1)C1CCCCC1	7	-3.1	i	5	100*
C=CCn1c(=N)n(CC(O)COc2ccccc2OC)c2ccccc21 (stereo not drawn)	60	0.21	i	75	39
Cc1ncc(CO)c(/C=N/NC(=O)c2cc(Br)ccc2O)c1O	x	-0.62	i	x	-9
COCCNC(=S)Nc1ccc2nc(N3CCCC3)cc(C)c2c1	78	-0.5	i	89	100*
CC1=C(C(=O)OCc2ccc3c(c2)OCO3)C(c2cccc([N+](=O)[O-])c2)NC(=O)N1 (stereo not drawn)	x	-0.46	i	x	-9
CCOC(=O)c1ccc(N2N=C(C)/C(=C/C=C/c3ccco3)C2=O)cc1	36	-2.3	i	49	30
COc1ccc(C=O)cc1COc1ccc(F)cc1F	26	2.7	i	28	5
COc1ccc(Cn2nc(C)n(N(C)c3ncc(C(F)(F)F)cc3Cl)c2=O)cc1	98	-0.23	i	101	99*
COc1ccc(C2N(c3ccc(Cl)cc3)N=C(C(C)=O)N(C)N2C(C)=O)cc1 (stereo not drawn)	x	-0.78	i	x	58*
COCCn1nnnc1CN(Cc1ccco1)Cc1cc2cc3c(cc2[nH]c1=O)OCO3	81	-0.47	i	79	-5
COc1ccc(/C=C(/C#N)C(=O)Nc2ccccc2C)cc1C(=O)O	100	0.011	i	96	59*
Cc1ccc(C)c(NC(=S)NC(NC(=O)Cc2cccc3ccccc23)C(Cl)(Cl)Cl)c1 (stereo not drawn)	17	-0.4	i	2.6*	8
CC1CCc2c(sc3nc(CN4CCOCC4)nc(NS(=O)(=O)c4cccc([N+](=O)[O-])c4)c23)C1 (stereo not drawn)	86	1.2	i	81	1
c1ccc(-c2nc(NCc3cccnc3)c3oc4ccccc4c3n2)cc1	58	-0.46	i	52	88*
O=C1c2[nH]nc(-c3ccccc3O)c2C(c2ccc(F)cc2)N1Cc1ccco1 (stereo not drawn)	81	-0.21	i	80	94*
Cc1ccc(-n2cc(CN3CCC(CO)(Cc4cccc(C(F)(F)F)c4)CC3)cn2)cc1	x	0.96	i	x	99*
O=S(=O)(Cc1noc(-c2ccc(Cl)cc2)n1)Cc1ccco1	x	-0.96	x	x	x
O=C(C1CC1)N1CCc2cc(Br)cc(S(=O)(=O)NCCCN3CCCC3)c21	98	-1.1	i	84	99*
CCn1c2ccccc2c2cc(CNCc3ccc(OC)cc3OC)ccc21	x	-2.5	+	x	81*
CCOC(=O)c1c(N2C(=O)Nc3cc(Cl)c(Cl)cc3N2O)sc2c1CCCCC2	99	-0.53	i	103	-8
CCOC(=O)C1(CCOc2ccccc2)CCN(Cc2cccc(-n3cccn3)c2)CC1	x	0.028	i	x	93*
Cc1cc(C)c2c(=O)n(CC(=O)N3CCC(Cc4ccccc4)CC3)sc2n1	1.4*	-1.5	i	9	78*
COC(=O)CC1(C(=O)OC)Oc2ccc(Br)cc2C(=O)N1c1cc(Cl)c(Cl)cc1Cl (stereo not drawn)	x	-0.38	x	x	x
Cc1ccc(Cl)cc1NC(=S)N1CCC(c2ccccc2)C1 (stereo not drawn)	x	0.1	i	x	19
OC(COCc1ccc2c(c1)OCO2)CN1CCC(Cc2ccccc2)CC1 (stereo not drawn)	x	0.41	i	x	87*
SMILES	HCT116 bCat-KO	Dynein transport	Autophagy mod	PTEN del growth	L major viab
COc1ccc(OC)c(-n2c(SCC(=O)Nc3cc(C)on3)nnc2-c2c[nH]c3ccccc23)c1	79	-0.67	i	71	100*
CCOC(=O)CSc1nc2sc(C)c(C)c2c(=O)[nH]1	102	-0.54	i	92	-1
c1cncc(-c2nc(NCc3ccc4c(c3)OCO4)c3ccccc3n2)c1	x	-0.38	x	x	x
O=S(=O)([O-])CCC[n+]1c(/C=C\Nc2ccccc2)oc2ccc(-c3ccccc3)cc21	x	1.2	i	x	-1
Cc1ccc(C)c(NC(=S)N2CCC(N(C)CC3CCCO3)CC2)c1 (stereo not drawn)	100	1.4	i	104	91*
COc1ccccc1N1CCN(C2CCN(C(=O)COc3cccc(C)c3)CC2)CC1	82	1.3	i	95	56*
CCn1c(SCC(=O)Nc2nccc(C)n2)nc2ccccc21	x	-0.46	x	x	x
Cc1cc(C)c(NC(=O)COC(=O)/C=C/c2cccs2)c(C)c1	97	0.52	i	92	-6
CC(C)COc1ccc(Cc2cnc(N)nc2N)cc1	69	2.8	i	81	72*
O=S1(=O)CC2SC(=S)N(Cc3ccccc3)C2C1 (stereo not drawn)	x	0.084	x	x	x
O=C(Nc1cc2cc([N+](=O)[O-])ccc2oc1=O)c1cccs1	x	-0.3	i	x	-4
Cc1ccc(Cn2cc(S(=O)(=O)c3ccc(C(C)C)cc3)c(=O)c3cc4c(cc32)OCO4)cc1	88	-0.35	i	85	65*
CC(=O)Nc1ccc(/C(C)=N/Nc2nc(Nc3ccccc3)nc(N3CCOCC3)n2)cc1	x	-0.93	+	x	-3
OC(COc1ccc(Cl)cc1)CN1CCCCC1 (stereo not drawn)	101	-0.46	i	94	89*
COC(=O)/C(=C\c1ccc2c(c1)c1ccccc1n2C)NC(=O)c1ccccc1	76	-0.0016	i	66	63*
O=C(NCc1cccc(F)c1)c1ccc(N2C(=O)Cn3c(cc4sccc43)C2=O)cc1	89	-1.1	i	101	61*
COc1ccc(Cl)cc1S(=O)(=O)N1CCN(C)CC1	99	-0.79	i	99	-6
CC(=O)n1cc([C@H]2C=C(C(=O)N3CCN(Cc4ccc5c(c4)OCO5)CC3)O[C@@H](OCc3ccc(CO)cc3)C2)c2ccccc21	x	-0.46	i	x	76*
COc1ccc(N2CCN(C(=O)C3CCN(S(=O)(=O)c4ccc(F)cc4)CC3)CC2)cc1	x	0.86	i	x	-4
Cc1ccc(C2CC(=O)Nc3c2ccc2ccccc32)cc1[N+](=O)[O-] (stereo not drawn)	69	0.12	i	65	95*
CCCN1C/C(=C/c2cccc([N+](=O)[O-])c2)C(=O)/C(=C/c2cccc([N+](=O)[O-])c2)C1	2.6*	-6.3*	+	2.0*	101*
Cc1ccc2nc(Nc3nc(CSc4nnc(C)s4)cc(=O)[nH]3)nc(C)c2c1	x	0.5	i	x	38
CCN(CC)C(C(=O)NC1CCCCC1)c1ccc(C)cc1 (stereo not drawn)	x	0.3	i	x	13
O=C1N(Cc2cccc(Cl)c2)C[C@@H]2C[C@@H](c3cccc4ncccc34)N3CCC[C@@]123	x	-0.86	i	x	100*
Cc1ccc(SCc2cc(=O)[nH]c(Nc3nc(C)c4ccc(C)cc4n3)n2)cc1	63	-0.21	i	70	35
COc1ccc(S(=O)(=O)NCCOc2ccccc2)cc1C	x	0.061	i	x	-4
CC(=C/c1ccccc1)/C=N/Nc1nc(N2CCOCC2)nc(N2CCOCC2)n1	86	0.36	i	96	63*
O=C(NCc1cccnc1)C(=O)NCC(c1ccco1)N1CCOCC1 (stereo not drawn)	x	-0.72	i	x	-14
C[C@]12CC[C@@H]3c4ccc(OC(=O)c5ccccc5)cc4CC[C@H]3[C@@H]1CC[C@@H]2O	47	0.41	+	44	18

Screening data as filed in PubChem.
